Converted amounts (≈) assume the structure as drawn.
Tests used:
Adenosine receptor A1 [1] = molecular target: T1, Adenosine receptor A1 (Rattus norvegicus, UniProt P25099); experiment: Displacement of [3H]CPX from rat brain cortex adenosine A1 receptor
T1 sequence (P25099 whole entry): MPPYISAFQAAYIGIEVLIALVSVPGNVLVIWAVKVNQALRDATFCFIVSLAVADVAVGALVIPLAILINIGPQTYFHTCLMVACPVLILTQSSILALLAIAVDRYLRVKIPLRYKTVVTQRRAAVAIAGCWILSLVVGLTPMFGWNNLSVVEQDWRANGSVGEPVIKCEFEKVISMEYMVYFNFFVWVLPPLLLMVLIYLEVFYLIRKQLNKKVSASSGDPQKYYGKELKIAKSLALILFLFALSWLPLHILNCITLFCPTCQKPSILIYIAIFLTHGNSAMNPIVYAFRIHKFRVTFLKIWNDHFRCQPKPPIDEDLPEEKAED
How it was run: (§1)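 Crude membranes (10-20 µg protein) from rat brain cortex (A1, 2 nM 3H-CPX) or striatum (A2A, 0.5-1.2 nM 3H-ZM241385) incubated 90 min at room temperature in 50 mM Tris-HCl pH 7.4 with 2 U/mL adenosine deaminase. Stopped with ice-cold buffer, then vacuum filtration and scintillation counting. Ki from concentration-response displacement.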

[2] = Half life in Sprague-Dawley rat at 1 mg/kg, po; assay type: ADME, organism-based; set-up: dose 1 mg/kg, route oral; details: in vivo
How it was run: (§2)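 Pharmacokinetics after one oral dose in male Sprague-Dawley rats (1 mg/kg, or 2 mg dose), beagle dogs and cynomolgus monkeys (1 mg/kg). Bioavailability, half-life, clearance and volume of distribution reported as mean ± variation.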

[3] = Clearance in Sprague-Dawley rat at 1 mg/kg, po; assay type: ADME, organism-based; set-up: dose 1 mg/kg, route oral; details: in vivo; how it was run: as §2
[4] = Oral bioavailability in Sprague-Dawley rat at 1 mg/kg, po; assay type: ADME, organism-based; details: in vivo; how it was run: as §2
Adenosine receptor A2b = molecular target: T2, Adenosine receptor A2b (Homo sapiens, UniProt P29275); experiment: Displacement of [125I]3-(4-aminobenzyl)-8-phenyloxyacetate-1-propyl-xanthine from human adenosine A2B receptor expressed in HEK cells; assay type: cell-based, HEK293
T2 sequence (P29275 whole entry): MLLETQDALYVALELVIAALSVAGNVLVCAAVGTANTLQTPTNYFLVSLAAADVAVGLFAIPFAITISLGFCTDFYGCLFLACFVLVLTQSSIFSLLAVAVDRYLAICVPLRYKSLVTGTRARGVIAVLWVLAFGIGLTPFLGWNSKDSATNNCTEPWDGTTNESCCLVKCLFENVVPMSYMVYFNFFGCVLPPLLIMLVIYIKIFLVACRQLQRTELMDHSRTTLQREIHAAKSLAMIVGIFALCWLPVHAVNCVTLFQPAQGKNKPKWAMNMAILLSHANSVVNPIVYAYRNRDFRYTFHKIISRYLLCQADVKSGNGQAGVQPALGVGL
How it was run: (§3)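 Membranes from stably transfected CHO-K1 (hA1) or HEK (hA2A, hA2B, hA3) cells, 2 h at room temperature in 50 mM HEPES pH 7.4, 1 mM EDTA, 5 mM MgCl2, 1 U/mL adenosine deaminase. 5% DMSO final except hA3. Full curves 10^-11–10^-5 M, seven concentrations, four determinations each. Filtration, γ-counting, Ki derived.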

[5] = molecular target: Adenosine receptor A2a (Rattus norvegicus) (UniProt P30543); experiment: Displacement of [3H]ZM241385 from rat brain striatum adenosine A2A receptor relative to control
[6] = Aqueous solubility of the compound; assay type: physicochemical; details: water
How it was run: (§4)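 Solubility of each compound measured in sterile water for injection, 0.9% saline, 5% dextrose in water, ethanol and octanol; values in mg/mL from duplicate determinations per solvent, individual values varying <5%.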

[7] = molecular target: T3, Adenosine receptor A3 (Homo sapiens) (UniProt P0DMS8); experiment: Displacement of [125I]ABA from human adenosine A3 receptor expressed in HEK cells relative to control; assay type: cell-based; set-up: concentration or dose not given beside the values; details: HEK293
T3 sequence (whole entry): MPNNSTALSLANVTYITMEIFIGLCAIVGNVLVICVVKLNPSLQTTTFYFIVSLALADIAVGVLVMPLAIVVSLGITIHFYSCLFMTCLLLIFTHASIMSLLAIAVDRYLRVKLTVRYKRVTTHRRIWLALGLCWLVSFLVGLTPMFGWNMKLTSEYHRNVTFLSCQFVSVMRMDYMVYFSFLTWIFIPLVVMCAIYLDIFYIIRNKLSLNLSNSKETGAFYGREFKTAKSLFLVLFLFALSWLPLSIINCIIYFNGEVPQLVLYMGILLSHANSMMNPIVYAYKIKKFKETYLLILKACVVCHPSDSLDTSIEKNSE
How it was run: (§5)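 Single-point screen at 1 µM antagonist, run in duplicate, on transfected-cell membranes: CHO-K1 (hA1), HEK (hA2A, hA2B, hA3). 2 h at room temperature in 50 mM HEPES pH 7.4, 1 mM EDTA, 5 mM MgCl2, 1 U/mL adenosine deaminase; 5% DMSO except hA3. Nonspecific binding with 50 µM XAC, or 10 µM BW-1433 for hA3. Result is % radioligand bound relative to control.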

Adenosine receptor A1 [8] = molecular target: T4, Adenosine receptor A1 (Homo sapiens, UniProt P30542); experiment: Displacement of [125I]ABA from human adenosine A1 receptor expressed in CHOK1 cells; assay type: cell-based, CHO-K1; how it was run: as §3
T4 sequence (P30542 whole entry): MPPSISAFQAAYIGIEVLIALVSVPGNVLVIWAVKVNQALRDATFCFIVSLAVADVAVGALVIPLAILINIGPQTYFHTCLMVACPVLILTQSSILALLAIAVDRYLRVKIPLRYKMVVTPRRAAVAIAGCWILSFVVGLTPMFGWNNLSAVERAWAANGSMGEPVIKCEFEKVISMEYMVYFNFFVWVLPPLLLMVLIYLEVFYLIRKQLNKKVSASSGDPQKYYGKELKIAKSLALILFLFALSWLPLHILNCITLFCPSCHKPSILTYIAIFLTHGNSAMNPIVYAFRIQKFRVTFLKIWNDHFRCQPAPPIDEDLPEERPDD

Rattus norvegicus [9] = experiment: Volume of distribution in Sprague-Dawley rat at 2 mg, po; assay type: ADME, organism-based; details: in vivo; how it was run: as §2
[10] = Half life in Sprague-Dawley rat at 2 mg, po; assay type: ADME, organism-based; details: in vivo; how it was run: as §2
[11] = Clearance in Sprague-Dawley rat at 2 mg, po; assay type: ADME, organism-based; details: in vivo; how it was run: as §2
[12] = Solubility in octanol; assay type: physicochemical; how it was run: as §4
[13] = Solubility in ethanol; assay type: physicochemical; how it was run: as §4
[14] = Solubility in 5% dextrose in water; assay type: physicochemical; how it was run: as §4
[15] = molecular target: Adenosine receptors; A1 & A2a (Homo sapiens) (UniProt P30542+P29274); experiment: Selectivity for human adenosine A1 receptor over human adenosine A2A receptor; assay type: protein assay
[16] = Solubility in 0.9% saline; assay type: physicochemical; how it was run: as §4
[17] = molecular target: T5, Adenosine receptor A2b (Homo sapiens) (UniProt P29275); experiment: Displacement of [125I]3-(4-aminobenzyl)-8-phenyloxyacetate-1-propyl-xanthine from human adenosine A2B receptor expressed in HEK cells relative to control; assay type: cell-based; set-up: concentration or dose not given beside the values; details: HEK293; how it was run: as §5
T5 sequence (whole entry): T2 sequence (P29275 whole entry)

Adenosine receptor A2a [18] = molecular target: Adenosine receptor A2a (Homo sapiens, UniProt P29274); experiment: Displacement of [125I]ZM-241385 from human adenosine A2A receptor expressed in HEK cells; assay type: cell-based, HEK293; how it was run: as §3
[19] = Oral bioavailability in Sprague-Dawley rat at 2 mg, po; assay type: ADME, organism-based; details: in vivo; how it was run: as §2
Rattus norvegicus [20] = experiment: Volume of distribution in Sprague-Dawley rat at 1 mg/kg, po; assay type: ADME, organism-based; set-up: dose 1 mg/kg, route oral; details: in vivo; how it was run: as §2
[21] = Oral bioavailability in cynomolgus monkey at 1 mg/kg, po; assay type: ADME, organism-based, Macaca fascicularis; details: in vivo; how it was run: as §2
[22] = Half life in Beagle dog at 1 mg/kg, po; assay type: ADME, organism-based, Canis lupus familiaris; set-up: dose 1 mg/kg, route oral; details: in vivo; how it was run: as §2
[23] = Clearance in Beagle dog at 1 mg/kg, po; assay type: ADME, organism-based, Canis lupus familiaris; set-up: dose 1 mg/kg, route oral; details: in vivo; how it was run: as §2
[24] = Clearance in cynomolgus monkey at 1 mg/kg, po; assay type: ADME, organism-based, Macaca fascicularis; set-up: dose 1 mg/kg, route oral; details: in vivo; how it was run: as §2
Canis familiaris = experiment: Volume of distribution in Beagle dog at 1 mg/kg, po; assay type: ADME, organism-based, Canis lupus familiaris; set-up: dose 1 mg/kg, route oral; details: in vivo; how it was run: as §2
Rattus norvegicus [25] = experiment: Diuretic effect in orally dosed rat; assay type: ADME, organism-based; details: Urine, po
How it was run: (§6)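 Male Sprague-Dawley rats in metabolic cages dosed by gavage in 0.5% CMC suspension, 0.001-3 mg/kg (n=3-5 per group; vehicle n=3). Urine collected 4 h, volume measured gravimetrically, Na and K by flame photometry. Urine flow and UNaV expressed per hour, averaged over 4 h.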

Adenosine receptor A2a [26] = molecular target: Adenosine receptor A2a (Rattus norvegicus, UniProt P30543); experiment: Displacement of [3H]ZM-241385 from rat brain striatum adenosine A2A receptor; how it was run: as §1
Rattus norvegicus [27] = experiment: Natriuretic effect in orally dosed rat; assay type: ADME, organism-based; details: po; how it was run: as §6
Rattus norvegicus [28] = organism: Rattus norvegicus; experiment: Reversal of CPA inhibition of isoproterenol-stimulated rat atria; assay type: functional, organism-based; details: Cardiac atrium
How it was run: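 Isolated rat atria in Krebs buffer at 37 °C gassed with 95% O2/5% CO2, pH 7.4, stimulated with 30 nM isoproterenol. EC50 taken at 50% restoration, 5 atria per dose group.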

Adenosine receptor A3 = molecular target: T6, Adenosine receptor A3 (Homo sapiens, UniProt P0DMS8); experiment: Displacement of [125I]ABA from human adenosine A3 receptor expressed in HEK cells; assay type: cell-based, HEK293
T6 sequence (P0DMS8 whole entry): T3 sequence (whole entry)
How it was run: as §3, with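 “hA3. Radioligands: 0.3 nM (hA1) or 0.6 nM (hA3) 125I-ABA, 0.7 nM 125I-ZM241385, 0.5 nM A2B ligand.” for “hA3.”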

[29] = Half life in cynomolgus monkey at 1 mg/kg, po; assay type: ADME, organism-based, Macaca fascicularis; set-up: dose 1 mg/kg, route oral; details: in vivo; how it was run: as §2
Cynomolgus monkey = experiment: Volume of distribution in cynomolgus monkey at 1 mg/kg, po; assay type: ADME, organism-based, Macaca fascicularis; set-up: dose 1 mg/kg, route oral; details: in vivo; how it was run: as §2
[30] = Oral bioavailability in Beagle dog at 1 mg/kg, po; assay type: ADME, organism-based, Canis lupus familiaris; details: in vivo; how it was run: as §2

Adenosine receptor A2a (Homo sapiens, UniProt P29274), sequence (P29274 whole entry): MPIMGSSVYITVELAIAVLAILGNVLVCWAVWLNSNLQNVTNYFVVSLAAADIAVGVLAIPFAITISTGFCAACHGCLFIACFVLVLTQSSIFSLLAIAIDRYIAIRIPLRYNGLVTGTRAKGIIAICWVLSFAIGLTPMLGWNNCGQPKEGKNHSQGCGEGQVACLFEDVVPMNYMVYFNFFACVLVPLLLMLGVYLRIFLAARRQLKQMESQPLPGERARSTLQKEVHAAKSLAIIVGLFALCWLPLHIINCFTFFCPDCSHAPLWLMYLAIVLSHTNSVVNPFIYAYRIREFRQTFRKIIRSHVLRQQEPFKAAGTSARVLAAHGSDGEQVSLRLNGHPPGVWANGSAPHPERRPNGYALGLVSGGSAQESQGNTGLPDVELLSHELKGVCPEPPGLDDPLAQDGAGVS
Adenosine receptor A2a (Rattus norvegicus, UniProt P30543), sequence (P30543 whole entry): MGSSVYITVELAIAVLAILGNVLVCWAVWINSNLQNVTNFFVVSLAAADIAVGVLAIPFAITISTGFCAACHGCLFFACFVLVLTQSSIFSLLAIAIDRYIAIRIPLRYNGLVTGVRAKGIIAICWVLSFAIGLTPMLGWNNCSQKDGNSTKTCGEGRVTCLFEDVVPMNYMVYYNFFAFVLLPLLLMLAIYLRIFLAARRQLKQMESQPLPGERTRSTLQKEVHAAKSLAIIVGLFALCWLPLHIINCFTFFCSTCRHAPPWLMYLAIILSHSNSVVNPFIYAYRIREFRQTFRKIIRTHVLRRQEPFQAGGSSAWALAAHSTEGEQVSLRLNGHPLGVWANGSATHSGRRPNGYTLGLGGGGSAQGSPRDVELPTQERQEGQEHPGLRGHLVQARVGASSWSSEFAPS
Adenosine receptor A2a (Rattus norvegicus), sequence (P30543 whole entry): as above

Row | SMILES | Ki (Adenosine receptor A1 [1]) | half-life [2] | CL/F [3] | bioavailability [4] | Ki (Adenosine receptor A2b) | solubility [6] | Activity [7] | Ki (Adenosine receptor A1 [8]) | solubility [14] | solubility [16] | Ki (Adenosine receptor A2a [18]) | other results
1 | CCCn1c(=O)c2nc([C@]34CC[C@](CCCC(=O)O)(CC3)CC4)[nH]c2n(CCC)c1=O | 4 nM | 2.04 h | 7.1 mL/min/kg | 48% | 127 nM | 0.5 mg/mL (≈ 1.16 mM) | 26% | 29 nM | – | – | – | Activity [5]: 50%
2 | CCCn1c(=O)c2nc([C@]34CC[C@](C(=O)O)(CC3)CC4)[nH]c2n(CCC)c1=O | 7.8 nM | – | – | – | – | 18.1 mg/mL (≈ 46.6 mM) | 100% | 33 nM | 63 mg/mL (≈ 162 mM) | 29.8 mg/mL (≈ 76.7 mM) | 1070 nM | Vdss (Rattus norvegicus [9]): 0.57 L/kg; half-life [10]: 2.14 h; CL/F [11]: 2.26 mL/min/kg; solubility [12]: 60 mg/mL (≈ 154 mM); solubility [13]: 51 mg/mL (≈ 131 mM); Ratio Ki [15]: 32; Activity [17]: 48%; bioavailability [19]: 97%
3 | CCCn1c(=O)c2[nH]c([C@]34CC[C@](CCC(=O)O)(CC3)CC4)nc2n(CCC)c1=O | 1.3 nM | 3.14 h | 1.56 mL/min/kg | 99% | 90 nM | 24.4 mg/mL (≈ 58.6 mM) | – | – | 12.4 mg/mL (≈ 29.8 mM) | 25.4 mg/mL (≈ 61 mM) | 6410 nM | Vdss (Rattus norvegicus [20]): 0.32 L/kg; bioavailability [21]: 94%; half-life [22]: 6.4 h; CL/F [23]: 11.8 mL/min/kg; CL/F [24]: 5.82 mL/min/kg; Vdss (Canis familiaris): 2.64 L/kg; ED50 (Rattus norvegicus [25]): 0.015 mg/kg; Ki (Adenosine receptor A2a [26]): 2440 nM; ED50 (Rattus norvegicus [27]): 0.015 mg/kg; EC50 (Rattus norvegicus [28]): 16.1 nM; Kb (Rattus norvegicus [28]; read-out: pA2 (converted)): 0.158 nM; Ki (Adenosine receptor A3): > 10000 nM; half-life [29]: 11.1 h; Vdss (Cynomolgus monkey): 4.25 L/kg; bioavailability [30]: 78%

From ChEMBL document CHEMBL1137359, “Potent and orally bioavailable 8-bicyclo[2.2.2]octylxanthines as adenosine A1 receptor antagonists” (J Med Chem, 2006)
